Test system: luciferase expression in M21+GL3 cells
Assay: Luciferase knockdown
Format: cell-based, human
Details: 25 nM, no transfection agent; 4 h serum free, then 2% serum to 96 h
Procedure, shortened: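 M21+GL3 stable clone made by nucleoporation with pGL3-promoter plus pcDNA3.1/hygro (10:1), selected two weeks in 500 μg/ml hygromycin B. siRNA added 4 h at 37°C in serum-free OPTI-MEM, then serum added to 2% and incubated to 96 h total. Lipofectamine 2000-complexed siRNA served as positive control, its medium swapped to DMEM-H with 2% serum. Lysate luminescence read and normalized to total cellular protein.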

Work on “AccGAAAGGucuuAccGGAdTsdTX2 (head to tail) [compound 14]” yielded a reduction in luciferase of 70%.
